# dFosB activator: activators of delta FosB homodimer, primary screen, biochemical, fluorescence polarization, TAMRA-CDK5 oligo, single point; activation, % at 25 µM; purified delta FosB; percent of positive-control signal above neutral wells; Protein FosB (Mus musculus), P13346; 0.99% of 340,000 active;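 active means mean activation above about 17%, with every replicate also reaching it, limit read from the data, passing the limit was not always enough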
# CAL PDZ FP-1: untagged CAL PDZ binding inhibitors, primary screen, biochemical, fluorescence polarization, HTS. purified CAL PDZ, TMR-peptide fluorescence polarization, 1 h. inhibition, % at 24.9 µM. 0.92% of 300,000 active;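 active means mean inhibition of at least 30% with at least half of replicates also reaching 30%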
# SR-BI DiI-HDL act: activators of SR-BI mediated DiI-HDL uptake, primary screen, ldlA[mSR-BI] CHO cells, DiI fluorescence; 3 h; 100 = double the neutral-control signal; activation, % at 12.5 µM; 0.096% of 320,000 active; AID 504775, 2011;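 active means mean replicate activation of at least 60% and every replicate at or above 60%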
#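 Assay system: CHO ldlA[mSR-BI] cells, LDL receptor-null, SR-BI overexpressing; medium: Ham's F12 with 0.5% BSA, HEPES 25 mM, pH 7.4; also added: DiI-HDL 10 µg/mL; timing: 3 h uptake period with compound, 37 °C; signal: DiI fluorescence, bottom read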
# CAL PDZ FP-2: CAL PDZ peptide-binding inhibitors, primary screen, biochemical, fluorescence polarization, Cer-tagged CAL PDZ, HTS | Golgi-associated PDZ and coiled-coil motif-containing protein (Homo sapiens), Q9HD26 | purified CAL PDZ, TMR-peptide fluorescence polarization, 1 h | inhibition, % at 20 µM | 0.02% of 330,000 active | AID 504414, 2011;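 active means highest replicate inhibition of at least 40%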
#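 Test system: tagged CAL PDZ domain / Buffer or medium: sodium phosphate/NaCl buffer pH 7.4 with TCEP, IgG, Thesit / Reagent: TMR-labelled reporter peptide T*-PRC34 bound in PDZ groove / Compound dosing: single point, 20 µM / Schedule: 1 h incubation at room temperature before polarization reading / Technique: fluorescence polarization (mP) / Benchmarks: unlabelled peptide, DMSO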
# SR-BI DiI inh: inhibitors of SR-BI mediated HDL lipid uptake, primary screen, ldlA[mSR-BI] cells, fluorescence, single point; ldlA[mSR-BI] CHO cells, DiI-HDL uptake fluorescence, 3 h; inhibition, % at 12.5 µM; 0.96% of 320,000 active; AID 488896, 2010;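 active means mean replicate inhibition of at least 70% and a set share of replicates each scoring 70 or more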
# Target sequence (Q61009 whole entry, looked up): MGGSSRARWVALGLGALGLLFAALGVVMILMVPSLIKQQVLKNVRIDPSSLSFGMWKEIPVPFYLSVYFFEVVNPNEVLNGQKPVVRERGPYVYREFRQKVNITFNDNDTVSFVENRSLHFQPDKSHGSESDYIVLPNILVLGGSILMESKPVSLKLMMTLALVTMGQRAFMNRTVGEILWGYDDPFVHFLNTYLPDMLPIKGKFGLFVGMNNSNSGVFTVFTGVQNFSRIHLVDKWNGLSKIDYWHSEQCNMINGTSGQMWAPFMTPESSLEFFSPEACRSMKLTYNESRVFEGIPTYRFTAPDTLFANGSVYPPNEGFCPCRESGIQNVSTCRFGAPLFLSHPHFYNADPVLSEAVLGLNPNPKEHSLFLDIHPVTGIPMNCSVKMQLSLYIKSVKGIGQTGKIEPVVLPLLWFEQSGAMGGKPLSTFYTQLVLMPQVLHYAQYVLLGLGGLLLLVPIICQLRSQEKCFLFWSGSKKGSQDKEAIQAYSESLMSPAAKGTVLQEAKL
# Numbers stand for hits; n = inactive; x = no result shown. Only some compounds are listed: those with a hit (about 2.8% of all), similar ones and a draw of the others.
SMILES,dFosB activator,CAL PDZ FP-1,SR-BI DiI-HDL act,CAL PDZ FP-2,SR-BI DiI inh
C#CCOCCOCCOCCNc1nc(N2CCOCC2)nc(N2CCN(C(=O)[C@H](Cc3cc4ccccc4[nH]3)n3cc([C@@H](N)C(C)CC)nn3)CC2)n1 (stereo partly drawn),n,n,n,n,n
O=C(N/N=C/c1cc([N+](=O)[O-])ccc1O)C1CC1,n,78.6,n,n,n
O=S(=O)(Cc1cc(NCc2ccccc2)nc(-c2ccncc2)n1)c1ccccc1,n,n,n,n,n
CC(=O)c1c(C)[nH]c(C(=O)CSc2nnc(-c3cccs3)n2Cc2ccccc2)c1C,n,x,n,n,n
COc1ccc(-c2nnc(-c3cc(OC)c(OC)c(OC)c3)o2)cc1OC,n,n,n,x,76
O=S(=O)(NC1CC1)c1ccc(S(=O)(=O)N2CCN3CCCC3C2)cc1 (stereo not drawn),n,n,n,n,n
COc1ccc(C(=O)NCC(=O)NCc2ccncc2)cc1,n,124,n,n,n
CCS(=O)(=O)c1ccc(O)c(NC(=O)Nc2ccccc2OC)c1,n,n,n,n,n
C=CCOc1ccc(/C(O)=C2/C(=O)C(=O)N(CCCN3CCOCC3)C2c2ccc(OC)cc2)cc1 (stereo not drawn),n,40,n,x,n
Cc1cnc(C(=O)OC(C)C(=O)c2c(C)[nH]c3ccccc23)cn1 (stereo not drawn),n,n,n,n,n
O=C(Nc1ccccc1C(=O)N/N=C/c1ccccc1)c1ccco1,88,n,x,n,x
CN(C)c1ccc(C=NNC(=O)c2cccc3ccccc23)c(Cl)c1,n,n,n,n,75
O=C(N/N=C\c1cn(-c2ccccc2)nc1-c1ccccc1)c1ccc2c(c1)OCO2,n,n,n,n,n
NC(=S)NNC(=O)c1ccccc1Cl,n,34,n,n,n
CCCc1sc(N/N=C/c2ccccn2)nc1-c1ccc(Br)cc1,n,n,n,n,72
CCc1cc(C(=O)N2CCCC(C(=O)c3ccc(Oc4ccccc4)cc3)C2)n(C)n1 (stereo not drawn),n,n,n,n,n
COc1ccc(CC(=O)Nc2ccc(S(=O)(=O)N3CCC(C)CC3)cc2)c(OC)c1,n,n,n,n,n
CC(c1ccccc1)N1CC(C(=O)Nc2ccc(F)cc2)CC1=O (stereo not drawn),n,n,n,n,n
O=C(COc1ccc(Cl)cc1Cl)Nc1cccc(-c2ccc(N3CCOCC3)nn2)c1,n,n,n,n,n
CC(=O)NCCOC(=O)c1nn(Cc2ccccc2)c(=O)c2ccccc12,n,n,n,n,n
CC(C)n1ncc2c(C(=O)Nc3cccc(S(=O)(=O)N(C)C)c3)cc(C3CC3)nc21,n,n,n,n,76
COc1ccc(C(=O)N2CCC(C(=O)Nc3ccc(OC)c(OC)c3)CC2)cc1,n,n,n,x,n
CCOC(=O)N1CCN(S(=O)(=O)N2CCCC(C(=O)NCc3ccc(OC)cc3)C2)CC1 (stereo not drawn),n,n,n,n,n
COc1ccccc1CN1CCC(n2nccc2NC(=O)CCCc2ccccc2)CC1,n,n,n,n,n
Cc1ccc2ccc(C(Nc3cccc(C(F)(F)F)c3)c3cccnc3)c(O)c2n1 (stereo not drawn),n,43,n,n,n
CN(C)C(CNC(=O)c1cccc(S(=O)(=O)Nc2ccccc2Cl)c1)c1ccco1 (stereo not drawn),n,32,n,n,n
COC(=O)C(NNc1ccccc1)(NC(=O)c1cccc(F)c1)C(F)(F)F (stereo not drawn),n,50,n,n,n

# Screening data deposited in PubChem by Broad Institute.
